pIC50: −log10 of the molar value. ≈ marks a conversion by molar mass, not a printed value. Where “and” joins values, the source holds several entries; their conditions need not be identical. Equal entries are not always repeated. Where two headings read alike, the source gives them in different places.
What was measured:
Type in all cases: cell-based, Human
TK6 cells [1] = experiment: Generation of reactive oxygen species; conditions: for level of ROS generated: DEHP 234μM, MEHP 196μM (IC50's), cisplatin 13uM
TK6 cells [2] = experiment: Cell viability / IC50 by trypan blue exclusion; conditions: for IC50 (cell viability): same value expressed in mg/L
Outline: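 TK6 lymphoblasts were grown in RPMI 1640 with 10% FBS at 37°C, 5% CO2, and subcultured at 1×10^6 cells per 3.5 mL to keep exponential growth. Cells were exposed for 24, 48 or 72 h to test compound at 10–500 μM ([…]). Viability was counted by trypan blue exclusion on an automated cell counter, and the 50% inhibitory concentration was read from the viability curves.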

TK6 cells [3] = conditions: DEHP 234μM, MEHP 196μM (IC50's), valinomycin 11 uM
[4] = test system: caspases 3 and 7 in TK6 cells; experiment: Activation of caspases 3 and 7
[5] = read-out: IC50 (cell viability), 24 hours of exposure
[6] = read-out: IC50 (cell viability), 48 hours of exposure
[7] = read-out: IC50 (cell viability), 72 hours of exposure
[8] = 24 hours exposure, DEHP and MEHP at IC50's, staurosporine 1 uM
[9] = 48 hours exposure, DEHP 234μM, MEHP 196μM (IC50's), staurosporine 1μM

SMILES	level of ROS generated (TK6 cells [1]; 24 hours exposure) [FSU]	level of ROS generated (TK6 cells [1]; 48 hours exposure) [FSU]	IC50 (cell viability) (TK6 cells [2]; 48 hours of exposure) [µg/mL]	IC50 (cell viability) (TK6 cells [2]; 72 hours of exposure) [µg/mL]	pIC50 (TK6 cells [2]; [5])	pIC50 (TK6 cells [2]; [6])	pIC50 (TK6 cells [2]; [7])	mitochondrial membrane permeability (TK6 cells [3]; 24 hours exposure) [FSU]	mitochondrial membrane permeability (TK6 cells [3]; 48 hours exposure) [FSU]	caspases 3 and 7 activation [4, 8] [FSU]	caspases 3 and 7 activation [4, 9] [FSU]	ROS production relative to the parent DEHP (TK6 cells [1]; comparison among phthalates at IC50 doses)
N.N.[Cl][Pt][Cl] [Cisplatin, cis-diammineplatinum (II) dichloride, reference compound]	1348.85	1575.35	–	–	–	–	–	–	–	–	–	–
CCCCC(CC)COC(=O)c1ccccc1C(=O)OCC(CC)CCCC (centres unmarked) [DEHP, diethylhexyl phthalate]	458.54	793.27	91.4 (≈ 234 µM)	39.06 (≈ 100 µM)	~3.60 and 3.60	3.63	4.00	1100.85	2505.58	122.13	1406.94	–
CCCCC(CC)COC(=O)c1ccccc1C(=O)O (centres unmarked) [MEHP, monoethylhexyl phthalate]	816.53	1518.75	54.55 (≈ 196 µM)	22.27 (≈ 80 µM)	3.60	3.71	4.10	1630.94	2210.09	292.80	1209.72	twice as much
CN[C@@H]1C[C@H]2O[C@@](C)([C@@H]1OC)n1c3ccccc3c3c4c(c5c6ccccc6n2c5c31)C(=O)NC4 [Staurosporine, reference compound]	–	–	–	–	–	–	–	–	–	1390.92	1322.55	–
CC(C)[C@@H]1NC(=O)[C@H](C)OC(=O)[C@@H](C(C)C)NC(=O)[C@@H](C(C)C)OC(=O)[C@H](C(C)C)NC(=O)[C@H](C)OC(=O)[C@@H](C(C)C)NC(=O)[C@@H](C(C)C)OC(=O)[C@H](C(C)C)NC(=O)[C@H](C)OC(=O)[C@@H](C(C)C)NC(=O)[C@@H](C(C)C)OC1=O [valinomycin, Valinomycin, reference compound]	–	–	–	–	–	–	–	1079.18	2327.65	–	–	–

Reference: publication PMC3217166 (Toxicology in vitro : an international journal published in …, 2011)
